Measured values: ChEMBL document CHEMBL1138352, “On the intractability of estrogen-related receptor alpha as a target for activation by small molecules” (J Med Chem, 2007)
Active and inactive are the calls of the source. The calls are words filed in the database; no cut-off is given here.

What was measured:
[1] = biological target: T1, Steroid hormone receptor ERR1 (Homo sapiens) (UniProt P11474); test: Effect on interaction between ERRalpha ligand binding domain and RIP140 at 30 uM by FRET assay
T1 sequence (whole entry): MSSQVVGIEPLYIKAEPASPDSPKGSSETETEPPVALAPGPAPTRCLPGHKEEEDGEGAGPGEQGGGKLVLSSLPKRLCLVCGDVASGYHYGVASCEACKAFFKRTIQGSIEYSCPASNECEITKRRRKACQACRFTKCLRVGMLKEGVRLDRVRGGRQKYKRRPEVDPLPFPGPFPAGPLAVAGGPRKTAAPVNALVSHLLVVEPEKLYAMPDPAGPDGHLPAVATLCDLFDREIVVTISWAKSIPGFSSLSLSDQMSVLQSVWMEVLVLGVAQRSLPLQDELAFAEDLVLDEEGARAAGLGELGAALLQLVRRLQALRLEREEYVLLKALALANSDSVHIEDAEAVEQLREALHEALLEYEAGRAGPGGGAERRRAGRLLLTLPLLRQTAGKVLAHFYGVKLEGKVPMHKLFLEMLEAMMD

[2] = biological target: T1, Steroid hormone receptor ERR1 (Homo sapiens); test: Activity at human ERRalpha expressed in HeLa cells assessed as estrogen response element activation at 50 uM after 24 ro 30 hrs by luciferase reporter gene assay; type: cell-based
In short: (§1)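 HeLa cells were co-transfected with an expression vector for human ERRα (wild type, or the F272A point mutant for line 1) and a luciferase reporter driven by a triple repeat of an estrogen response element. Luciferase activity in compound-exposed cells was compared with vehicle-treated cells.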

[3] = biological target: T2, Estrogen-related receptor gamma (Homo sapiens) (UniProt P62508); test: Effect on interaction between ERRgamma ligand binding domain and RIP140 by FRET assay
T2 sequence (whole entry): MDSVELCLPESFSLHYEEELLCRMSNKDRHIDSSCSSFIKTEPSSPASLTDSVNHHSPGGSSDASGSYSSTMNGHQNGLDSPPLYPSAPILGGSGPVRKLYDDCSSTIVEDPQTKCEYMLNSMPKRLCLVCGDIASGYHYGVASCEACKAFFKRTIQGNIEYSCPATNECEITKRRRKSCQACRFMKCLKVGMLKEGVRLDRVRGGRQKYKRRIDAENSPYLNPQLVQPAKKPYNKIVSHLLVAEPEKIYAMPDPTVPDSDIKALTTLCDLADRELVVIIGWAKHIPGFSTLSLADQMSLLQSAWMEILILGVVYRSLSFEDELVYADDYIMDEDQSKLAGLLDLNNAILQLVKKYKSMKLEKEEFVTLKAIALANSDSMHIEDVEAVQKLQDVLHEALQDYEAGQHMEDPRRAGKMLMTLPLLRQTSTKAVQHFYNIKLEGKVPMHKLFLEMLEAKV

HeLa [4] = test: Activity at human ERRalpha F272A mutant expressed in HeLa cells assessed as estrogen response element activation at 10 uM after 24 to 30 hrs by luciferase reporter gene assay; type: cell-based
In short: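 HeLa cells transiently co-transfected with an expression vector for human ERRα (F272A point mutant) and a luciferase reporter carrying a triple repeat of the estrogen response element. Cells were exposed to compound, and luciferase activity was read relative to vehicle-treated cells.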

HeLa [5] = test: Activity at human ERRalpha F272A mutant expressed in HeLa cells assessed as estrogen response element activation after 24 to 30 hrs by luciferase reporter gene assay; type: cell-based; in short: as §1

| Activity [1] | Activity [2] | Activity [3] | SMILES | Activity (HeLa [4]) | Activity (HeLa [5]) |
| --- | --- | --- | --- | --- | --- |
| inactive | inactive | inactive | CCNC(=O)c1ccc(O)cc1 |  |  |
| inactive | inactive | inactive | NC(=O)c1ccc(O)cc1 |  |  |
| inactive | inactive | inactive | CCCCNC(=O)c1ccc(O)cc1 |  |  |
| inactive | inactive | inactive | CCCCCNC(=O)c1ccc(O)cc1 |  |  |
| inactive | inactive | inactive | C=C(/C=N/NC(=O)c1ccc(O)cc1)CC |  |  |
| inactive | inactive | inactive | CCCCC/C=N/NC(=O)c1ccc(O)cc1 |  |  |
| inactive | inactive | inactive | CC(C)CNC(=O)c1ccc(O)cc1 | inactive |  |
| inactive | inactive | inactive | CCC(C)/C=N/NC(=O)c1ccc(O)cc1 (configuration not stated) |  |  |
| inactive | inactive | inactive | CC(C)/C=N/NC(=O)c1ccc(O)cc1 |  |  |
| inactive | inactive | inactive | C=CCC/C=N/NC(=O)c1ccc(O)cc1 |  |  |
| inactive | inactive | inactive | CC(C)NC(=O)c1ccc(O)cc1 |  |  |
| inactive | inactive | inactive | CC(C)CCNC(=O)c1ccc(O)cc1 |  |  |
| inactive | inactive | inactive | CC(C)(C)CNC(=O)c1ccc(O)cc1 |  |  |
| inactive | inactive | inactive | CCC(C)C(C)/C=N/NC(=O)c1ccc(O)cc1 (configuration not stated) |  |  |
| inactive | inactive | inactive | CC/C=N/NC(=O)c1ccc(O)cc1 |  |  |
| inactive | inactive | inactive | CNC(=O)c1ccc(O)cc1 |  |  |
| inactive | inactive | inactive | CCCNC(=O)c1ccc(O)cc1 |  |  |
|  |  |  | CC(C)c1ccc(/C=N/NC(=O)c2ccc(O)cc2)cc1 |  | inactive |
| inactive | inactive | inactive | C=C(C)CNC(=O)c1ccc(O)cc1 |  |  |
|  |  |  | CN(C)CCc1c[nH]c2ccc(-c3cccc4ccccc34)cc12 | inactive |  |
